Assay outcomes as filed in PubChem BioAssay.
NadD inh – inhibitors of S. aureus NadD, primary screen, biochemical, colorimetric, uHTS | Nicotinate-nucleotide adenylyltransferase NadD (Staphylococcus aureus N315) | purified NadD enzyme, colorimetric absorbance read-out | inhibition, % at 20 µM | 360,000 compounds, 0.78% hits; in the data active = inhibition above about 26%
HCV core dimer – inhibitors of HCV core protein dimerization, primary screen, biochemical, TR-FRET, high-throughput. TR-FRET GST/Flag-core106 dimerization, 1536-well. inhibition, % at 5 µM. 300,000 compounds, 0.33% hits;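 active = inhibition above the mean of all tested compounds plus 3 SD, set per screening campaign, cut at about 45% in these data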
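System: GST/Flag-tagged HCV core106 proteins. Incubation: compound-protein-antibody incubation 4 h at 22.5 °C. Technique: HTRF with 340 nm excitation, 617/671 nm emission. Medium: KF-containing HEPES buffer, pH 7.45, DTT, CHAPS, BSA. Read-out: inhibition (%) from 671 over 617 nm ratio. Also added: Eu(K)-anti-GST 90 ng/mL plus XL665-anti-Flag 1 µg/mL.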
ABHD5 PLIN5 PPI – ABHD5-PLIN5 interaction inhibitors, primary screen, cell lysate, split luciferase complementation, luminescence; Perilipin-5 (Homo sapiens) + 1-acylglycerol-3-phosphate O-acyltransferase ABHD5 (Homo …; inhibition, % at 4 µM; Split G. princeps luciferase complementation, 4 h; 360,000 compounds, 0.78% hits;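 active = inhibition above the mean inhibition across every tested compound plus 3 SD, cut at about 22% in these data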
Target sequence (Q00G26 whole entry, looked up): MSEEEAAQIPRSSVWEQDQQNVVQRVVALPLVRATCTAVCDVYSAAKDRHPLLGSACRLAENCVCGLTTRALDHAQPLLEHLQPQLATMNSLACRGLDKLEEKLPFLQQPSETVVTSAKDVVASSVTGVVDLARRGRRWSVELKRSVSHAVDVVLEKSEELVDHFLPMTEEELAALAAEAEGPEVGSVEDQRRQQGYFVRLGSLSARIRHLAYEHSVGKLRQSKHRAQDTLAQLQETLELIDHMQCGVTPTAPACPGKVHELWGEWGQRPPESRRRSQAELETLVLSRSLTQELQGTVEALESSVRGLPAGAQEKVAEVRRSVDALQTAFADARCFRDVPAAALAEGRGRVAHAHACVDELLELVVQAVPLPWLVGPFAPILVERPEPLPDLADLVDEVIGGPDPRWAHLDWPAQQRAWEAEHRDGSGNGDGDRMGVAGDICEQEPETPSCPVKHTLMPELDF
Target sequence (Q8WTS1 whole entry, looked up): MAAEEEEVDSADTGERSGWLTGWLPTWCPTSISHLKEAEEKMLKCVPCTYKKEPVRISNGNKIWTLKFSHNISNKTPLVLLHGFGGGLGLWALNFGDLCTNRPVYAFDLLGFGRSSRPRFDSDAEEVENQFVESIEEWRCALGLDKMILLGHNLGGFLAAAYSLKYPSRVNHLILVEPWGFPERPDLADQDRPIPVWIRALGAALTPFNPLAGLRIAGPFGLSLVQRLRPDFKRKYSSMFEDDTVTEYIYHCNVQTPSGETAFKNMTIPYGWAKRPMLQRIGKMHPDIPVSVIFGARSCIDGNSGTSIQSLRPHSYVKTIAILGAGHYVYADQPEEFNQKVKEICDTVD
rCAG binder – binders of r(CAG) RNA repeats, primary screen, biochemical, fluorescence. 370,000 compounds, 1.3% hits. r(CAG) RNA repeat, TO-PRO-1 dye displacement fluorescence. inhibition, % at 3 µM;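 active = inhibition above the plate cutoff, the mean of all test compounds on that plate plus 3 SD, cut at about 35% in these data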;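 note: higher means more dye released from RNA so lower well fluorescence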
Large screens that a line does not name were inactive; ! = not confirmed by another sample. Most compounds without a hit are left out; they make up all but 2.6% or so of the library.

COc1ccc(/C=C2\C(=O)N(c3c(Cl)cc(Cl)cc3Cl)N=C2NC(=O)c2cccc([N+](=O)[O-])c2)cc1	NadD inh 84 (no result: rCAG binder)
Cc1ccc(C(=O)Nc2nc(-c3ccc([N+](=O)[O-])cc3)cs2)o1	HCV core dimer 52
O=C(NCC1CCCCC1)c1[nH]c(C(F)(F)F)nc1-c1ccccc1	none (no result: HCV core dimer)
Cc1cc2nc(-c3ccccc3)c(Cc3ccccc3)n2c(C)c1Br	none (no result: HCV core dimer)
C#CCOCCOCCOCCNc1nc(N2CCN(C(=O)CCCCCCCCCCNC(=O)[C@H]([C@@H](C)CC)n3cc(CCCCN=C(N)N)nn3)CC2)nc(N2CCN(C(=O)CCCCCCCCCCNC(=O)[C@@H]([C@H](C)O)n3cc(C)nn3)CC2)n1	NadD inh 40, ABHD5 PLIN5 PPI 56 (no result: rCAG binder)
O=C1C=C(c2ccccc2)CC(c2cccs2)C1n1cnc([N+](=O)[O-])c1 (centres undefined)	HCV core dimer 47
Cc1c2cc[n+](CCN3CCCCC3)cc2c(C)c2c1[nH]c1ccc(O)cc12	NadD inh 48 (no result: HCV core dimer, rCAG binder)
O=C(OCc1ccccc1)N1CCC2CC1c1ccc(Cl)cc12 (centres undefined)	none (no result: HCV core dimer)
COc1cccc(NC(=O)CSc2nnc(-c3ccco3)c(-c3ccco3)n2)c1	rCAG binder 61.0
CCOC(=O)CC[C@@H]1CC[C@]2(CCCN(C(=O)C3CCCCC3)C2)O1	none (no result: NadD inh, HCV core dimer, ABHD5 PLIN5 PPI)
Cc1cc(O)c(C(=O)/C=C/c2ccccc2O)c(=O)o1	none (no result: HCV core dimer)
O=C(c1cc2c(s1)CCCC2)N1CCN(Cc2ccc3c(c2)OCO3)CC1	none
CCCN(CCC)C(=O)c1cc(-c2ccc3c(c2)OCO3)nc2ccccc12	HCV core dimer 56 (no result: rCAG binder)
COc1ccc(Cn2cc(CN3CCOCC3)nn2)cc1	none (no result: HCV core dimer)
O=C(CN1C(=O)c2ccccc2C1=O)Nc1sc2c(c1C(=O)NCc1ccco1)CCCC2	HCV core dimer 64
COC(=O)C1=C(C)N(C)C(=NCc2ccc3c(c2)OCO3)NC1c1cccc(F)c1 (centres undefined)	none (no result: NadD inh, HCV core dimer, ABHD5 PLIN5 PPI)
C#CCOCCOCCOCCNc1nc(N2CCN(C(=O)CCCCCCCCCCNC(=O)Cn3cc(CCCCCN)nn3)CC2)nc(N2CCN(C(=O)CCCCCCCCCCNC(=O)[C@@H]([C@H](C)O)n3cc(C)nn3)CC2)n1	ABHD5 PLIN5 PPI 34 (no result: rCAG binder)
CCC1CCCCN1S(=O)(=O)c1ccc(C(=O)Nc2nnc(-c3cccs3)o2)cc1 (centres undefined)	NadD inh 41.7 (no result: rCAG binder)
Cc1sc(NC(=O)Cn2[nH]c(=O)c3ccccc3c2=O)nc1-c1ccccc1	HCV core dimer 49
CN(CC(=O)Nc1cccc(F)c1)C(=O)c1cccc(-n2cccc2)c1	HCV core dimer 64
O=C(/C=C/c1cccc([N+](=O)[O-])c1)N1CCN(c2ccccn2)CC1	none
COc1ccc(NC(=S)Nc2ccc3nsnc3c2)cc1	ABHD5 PLIN5 PPI 23.1
Cc1ccc(-c2cc(C(=O)NN=Cc3cc(Br)ccc3O)[nH]n2)cc1C	none (no result: NadD inh, HCV core dimer, ABHD5 PLIN5 PPI)
Clc1cccc(OCCN2CCN(CCOc3cccc(Cl)c3)CC2)c1	ABHD5 PLIN5 PPI 23
COc1cc(NS(=O)(=O)c2ccc(NC(C)=O)cc2)nc(OC)n1	none
O=C(N/N=C/C=C/c1ccco1)c1ccncc1	none
O=C(Nc1cccc(-c2csc(Nc3ccc(Cl)cc3)n2)c1)c1cccc(C(F)(F)F)c1	rCAG binder 40
Cc1nnc2ccc(-c3ccc(NS(=O)(=O)c4ccccc4)cc3)nn12	none (no result: HCV core dimer)
CCOC(=O)c1cnn(-c2nc(SC)nc3sc4c(c23)CCC4)c1N	HCV core dimer 80
CN1CCN(c2nc3ccccc3nc2NS(=O)(=O)c2ccc(Br)cc2)CC1	none (no result: HCV core dimer)
C=C(NC(=O)C(=C)NC(=O)c1csc(C2=NC3c4csc(n4)C4NC(=O)c5csc(n5)C([C@@](C)(O)C(C)O)NC(=O)C5CSC(=N5)/C(=C\C)NC(=O)C(C(C)O)NC(=O)c5csc(n5)[C@]3(CC2)NC(=O)C(C)NC(=O)C(=C)NC(=O)C(C)NC(=O)C(C(C)CC)NC2C=Cc3c(C(C)O)cc(nc3C2O)C(=O)OC4C)n1)C(N)=O (some centres undefined)	HCV core dimer 70 (no result: NadD inh, ABHD5 PLIN5 PPI, rCAG binder)
O=C1NC(=S)SC1=Cc1ccccc1Cl	none (no result: HCV core dimer)
CCc1ccc(S(=O)(=O)/N=C2/C=C(Sc3ncn[nH]3)C(=O)c3ccccc32)cc1	NadD inh 70.6, ABHD5 PLIN5 PPI 32.3 (no result: rCAG binder)
CCOC(=O)[C@]12CCCC=C1N(Cc1ccc(Cl)cc1Cl)C(=O)[C@H](CC(=O)NCCc1ccccc1OC)C2	none (no result: HCV core dimer)
COC(=O)C1=C(C)N(Cc2ccc(Br)cc2)C(=S)NC1c1ccccc1 (centres undefined)	none (no result: NadD inh, HCV core dimer, ABHD5 PLIN5 PPI)
CCOc1ccc(-n2c(=S)sc3c(=O)n(-c4ccc(F)cc4)c(SCC(=O)O)nc32)cc1	none
O=C1c2ccccc2-c2onc3ccc(NCc4ccco4)c1c23	ABHD5 PLIN5 PPI 22 (no result: rCAG binder)
CC(=O)c1ccc(S(=O)(=O)Nc2ccc(-c3ccc4nnc(C)n4n3)cc2)cc1	HCV core dimer 58
O=C(NCCC1=CCCCC1)c1cnc2n(c1=O)CCS2	none
CN(CC(=O)Nc1cccc(F)c1)C(=O)c1cc(-c2ccco2)nc2ccccc12	HCV core dimer 59
CCOC(=O)[C@@]12CCCC=C1N(CCc1ccc(Cl)cc1)C(=O)[C@H]2CC(=O)NCc1ccc(C)o1	none (no result: NadD inh, HCV core dimer, ABHD5 PLIN5 PPI)
COC(=O)c1c(C)oc2ccc(N(C(=O)Oc3ccccc3)S(=O)(=O)c3ccc(Cl)c([N+](=O)[O-])c3)cc12	NadD inh 31.2, HCV core dimer 64.4 (no result: rCAG binder)
O=C(O)c1ccc(-c2ccc(/C=C3\NC(=O)N(Cc4ccc(Cl)cc4)C3=O)o2)cc1Cl	ABHD5 PLIN5 PPI 28, rCAG binder 53 (no result: HCV core dimer)
CCN(CC(=O)Nc1c(F)cccc1F)C(=O)/C=C/c1ccc2ccccc2n1	HCV core dimer 75
COc1ccc(C2Nc3cccc4cccc(c34)N2)cc1	NadD inh 39
Cc1cc(C)c(-c2cc(NC(=O)COC(=O)c3ccc(NC(=O)CC#N)cc3)n(-c3ccccc3)n2)cc1C	NadD inh 53.6
O=C(COc1ccccc1/C=C\c1nc(O)c([N+](=O)[O-])c(=O)[nH]1)Nc1ccccc1	ABHD5 PLIN5 PPI 23 (no result: HCV core dimer)
CCCCCCCCC[n+]1cccc2c3ccccc3ccc21	ABHD5 PLIN5 PPI 29 (no result: rCAG binder)
C[C@H]1[C@H](c2ccccc2)Oc2cc(Br)ccc2S(=O)(=O)N1Cc1ccc(Cl)cc1	none (no result: NadD inh, HCV core dimer, ABHD5 PLIN5 PPI)
O=C(NCCc1ccccc1F)c1ccc(Sc2ccccc2Cl)c([N+](=O)[O-])c1	none (no result: NadD inh, HCV core dimer, ABHD5 PLIN5 PPI)
CCc1ccc(-c2csc3ncn(CC(=O)NCc4ccco4)c(=O)c23)cc1	none
N=c1c(S(=O)(=O)c2ccccc2)cc2c(=O)n3ccccc3nc2n1C1CCCC1	none
O=C(NCc1ccc(/C=c2\sc3n(c2=O)CCN=3)o1)C(=O)Nc1ccccc1	HCV core dimer 59 (no result: NadD inh, ABHD5 PLIN5 PPI, rCAG binder)
C=CCOc1ccc(C(c2c(O)nc(SC)[nH]c2=O)c2c(O)nc(SC)[nH]c2=O)cc1	none
Cc1ccccc1NC(=O)CSc1nnc(-c2ccco2)c(-c2ccco2)n1	none (no result: rCAG binder)
O=C(O)c1cc(-c2ccco2)nc2ccc(Br)cc12	ABHD5 PLIN5 PPI 29!
CS(=O)(=O)c1ccc2nc(NC(=O)c3ccccc3)sc2c1	none
